# Screens from PubChem BioAssay.
# PAD4 inh: PAD4 (human) enzyme inhibition; Q9UM07; recombinant PAD4, RCA probe fluorescence polarization; inhibition, % at 6.36 µM; actives 0.41% (n = 330,000); AID 485272;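 active means percent inhibition above a cutoff equal to the mean of all tested compounds plus 3 SD, cut at about 15% in these data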;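 further: 0% = PAD4 with RCA probe and DMSO and 100% = probe without PAD4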
# UBC9 SUMO inh: inhibitors of human SUMOylation (UBC9). actives 0.36% (n = 290,000). HTRF SUMOylation assay, SAE1/SAE2 + UBC9, in vitro. inhibition, % at 35 µM; in the data active means inhibition above about 50%, passing the limit was not always enough; inconclusive means no clear call, values can overlap the other calls
# Target sequence (P63279 whole entry, looked up): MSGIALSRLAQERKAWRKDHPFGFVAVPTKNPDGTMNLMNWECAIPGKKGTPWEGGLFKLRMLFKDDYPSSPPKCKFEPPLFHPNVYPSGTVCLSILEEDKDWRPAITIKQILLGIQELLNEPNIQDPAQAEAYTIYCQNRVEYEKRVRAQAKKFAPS
# GASC-1 inh: inhibitors of human GASC-1 (JMJD2C) demethylase | inhibition, % at 2.35 µM | actives 0.069% (n = 330,000) | GST-JMJD2C(1-420) H3K9me3 demethylation, DELFIA europium;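 active means more than half of a compound's replicate wells show inhibition beyond 50%, single wells judged on their own value; inconclusive means some, but no more than half, of replicates pass 50% inhibition; inactive means no replicate passes 50% inhibition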;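 further: signal counts dimethyl H3K9 product captured on neutravidin plate; 0% = median of DMSO wells and 100% = 0.3 times that DMSO median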
# TDP2 inh: TDP2 (human) inhibition, absorbance primary screen. O95551. recombinant TDP2, T5PNP hydrolysis, p-nitrophenol absorbance 415 nm. inhibition, % at 12.8 µM. actives 0.34% (n = 370,000). AID 720702;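 active means inhibition above the mean of all tested compounds plus 3 SD, set per campaign, cut at about 25% in these data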;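 further: 0% = DMSO with enzyme and 100% = buffer with substrate but no TDP2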
# Target sequence (O95551 whole entry, looked up): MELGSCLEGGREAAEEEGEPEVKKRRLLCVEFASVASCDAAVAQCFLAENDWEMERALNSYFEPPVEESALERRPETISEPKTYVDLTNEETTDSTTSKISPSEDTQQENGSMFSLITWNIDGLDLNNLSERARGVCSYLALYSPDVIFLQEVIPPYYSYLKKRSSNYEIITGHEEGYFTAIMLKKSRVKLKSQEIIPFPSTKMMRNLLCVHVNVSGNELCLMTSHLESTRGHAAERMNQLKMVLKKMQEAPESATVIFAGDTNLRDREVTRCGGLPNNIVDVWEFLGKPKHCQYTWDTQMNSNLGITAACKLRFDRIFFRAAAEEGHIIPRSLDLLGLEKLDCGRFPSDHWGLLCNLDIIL
#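 System – recombinant human TDP2 · Amount – 120 nM TDP2 per well · Buffer or medium – Mg2+-containing Tris-HCl buffer, pH 7.5 · Reagent – T5PNP substrate, 5 mM · Dosing – 12.8 µM single point, 1% DMSO · Incubation – 2 h at 37 °C · Measured by – epi absorbance · Read-out basis – percent inhibition · Benchmarks – high control without enzyme, low control DMSO plus TDP2 · Repeats – singlicate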
# Apaf-1 inh: human Apaf-1 inhibition; O14727; reconstituted apoptosome caspase-3 activity, DEVD-Rh110 fluorescence; inhibition, % at 20 µM; actives 0.71% (n = 330,000); AID 489030; active means inhibition of at least 40% at 20 µM;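 further: plate controls were DMSO wells for no effect and DEVD-CHO caspase inhibitor wells for full effect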
#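 Medium: Hepes buffer, pH 7.5 / System: biochemical Apaf-1 apoptosome reconstitution / Measured by: Rh110 fluorescence, excitation 480 nm, emission 540 nm / Times: compound with Apaf-1, dATP, procaspase-3 30 min, then 50 min reaction, room temperature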
# GSTO1 counter: GSTO1 inhibition, counter-screen for RBBP9 inhibitors | P78417 | recombinant GSTO1, activity-based probe fluorescence polarization | inhibition, % at 5.96 µM | actives 1.1% (n = 300,000);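 active means inhibition above the campaign mean inhibition plus 3 SD, cut at about 35% in these data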;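 further: 0% = GSTO1-1 with DMSO and 100% = wells lacking GSTO1-1 enzyme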
# Target sequence (P78417 whole entry, looked up): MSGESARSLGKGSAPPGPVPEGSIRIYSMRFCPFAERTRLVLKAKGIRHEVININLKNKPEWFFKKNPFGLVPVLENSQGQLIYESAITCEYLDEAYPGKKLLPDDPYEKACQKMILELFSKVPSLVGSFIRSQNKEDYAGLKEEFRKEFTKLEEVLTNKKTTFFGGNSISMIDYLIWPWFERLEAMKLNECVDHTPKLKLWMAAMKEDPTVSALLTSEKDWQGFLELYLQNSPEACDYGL
# Apaf-1 inh conf2: Apaf-1 inhibition, single-dose confirmed; shares compounds with Apaf-1 inh; reconstituted apoptosome, caspase-3 DEVD-Rh110 fluorescence; inhibition, % at 20 µM; actives 25% (n = 1,800); AID 504614;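 active means mean inhibition of at least 40% at 20 µM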;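 further: plate controls were DMSO wells for no effect and DEVD-CHO caspase inhibitor control wells for full effect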
# Rh110 quench: counter-screen for Apaf-1 inhibitors: fluorescence interference; shares compounds with Apaf-1 inh; Rh110 fluorescence interference, quenched caspase reaction; activation (fluorescence interference), % at 20 µM; 1,800 tested, under 10 active;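 active means signal rise of 40% or more at 20 µM, treated as a fluorescence artifact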
# Apaf1 inh interf: counter-screen for Apaf-1 inhibitors: fluorescence interference, dose response; shares compounds with Apaf-1 inh; IC50, µM; AID 588538; 460 tested, under 10 active; fluorescence interference counterscreen, Apaf-1 assay format; call rule not given here
# TDP2 inh conf: human TDP2 inhibition, confirmation; shares compounds with TDP2 inh; recombinant human TDP2, absorbance read-out; inhibition, % at 12.8 µM; actives 22% (n = 1,100); AID 743263; in the data active means inhibition above about 25%;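 further: 0% = vehicle with enzyme and 100% = no enzyme buffer only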
# * hit, by the source's call; ? = inconclusive; / = not tested or not shown. Shown are actives, neighbours in structure and some others; about 1.6% of the full set was active somewhere.
SMILES,PAD4 inh,UBC9 SUMO inh,GASC-1 inh,TDP2 inh,Apaf-1 inh,GSTO1 counter,Apaf-1 inh conf2,Rh110 quench,others
CCc1ccccc1NC(=O)CCNS(=O)(=O)c1cc(Br)cnc1N,1.6,/,-0.7,2.9,48.7*,5.0,11.7,9.2,
C#CCOCCOCCOCCNc1nc(N2CCN(C(=O)[C@H](CCCCN)n3cc(CN)nn3)CC2)nc(N2CCN(C(=O)[C@H](CCCCN)n3cc([C@@H](N)CC(N)=O)nn3)CC2)n1,/,/,/,9.5,/,/,/,/,
COc1ccc2cc1Oc1ccc(cc1)C[C@H]1c3cc(c(OC)cc3CCN1C)Oc1c(OC)c(OC)cc3c1[C@H](C2)N(C)CC3,-5.0,6.9,?,12.8,32.0,1.7,/,/,
COC1=C(Nc2ccccc2OC)C(=O)c2ccccc2C1=O,-5.3,62.9,-2.8,3.3,54.5*,10.2,14.1,11.2,
COc1ccc(C(CNC(=O)c2cc3c(s2)CCC(C)C3)N2CCCC2)cc1 (stereo not drawn),-6.5,/,5.1,-6.6,60.6*,/,35.2,9.2,
Cc1ccc2[nH]c3ccccc3c(=O)c2c1,2.2,28.9,-43.1,0.2,3.4,-4.8,/,/,
COc1cc2nc(Nc3ccc(C)c(Cl)c3)nc(N)c2cc1OC,-1.5,-14.4,1.1,-13.7,45.1*,-15.5,34.9,13.6,
CC[C@@H](C)[C@H](CNC)NC[C@@H](Cc1cccc2ccccc12)NCCc1cccc(C(F)(F)F)c1,-1.6,-29.5,-15.1,-10.2,70.3*,5.1,48.4*,13.1,Apaf1 inh interf=>100
CC(C)C[C@H](NC(=O)c1nc[nH]c1C(=O)N[C@@H](CCCCN)C(=O)OC(C)(C)C)C(=O)OC(C)(C)C,-1.1,/,0.9,/,42.6*,/,9.9,6.8,
C[C@H](O)[C@@H]1CN2CCc3ccc(N4CCOCC4)cc3[C@@H]2C[C@@H]1N(C)C(=S)NCCc1ccccc1,/,/,/,0.4,/,/,/,/,
Cc1ccccc1OCc1n(CC(=O)OC2CC(C)CCC2C(C)C)c2ccccc2[n+]1C (stereo not drawn),4.0,2.2,-10.1,0.0,47.3*,-6.1,47.7*,19.6,Apaf1 inh interf=>100
COC(=O)C1=C(C)N(CCCC(=O)O)C(=O)NC1c1cc2c(cc1[N+](=O)[O-])OCO2 (stereo not drawn),-9.1,33.8,-9.2,1.4,0.7,-13.9,/,/,
COc1ccccc1C(=O)N1CCCC(c2nc(-c3cccs3)no2)C1 (stereo not drawn),/,/,/,-2.9,/,/,/,/,
O=C(CCn1c(=O)oc2cc(Cl)ccc21)Nc1ccc(O)cc1,0.3,14.7,-21.0,-11.2,10.6,6.9,/,/,
Cc1[nH]nc2c1C(c1ccc(F)cc1)C(C#N)=C(N)O2 (stereo not drawn),1.6,-11.0,13.7,7.3,6.1,-1.1,/,/,
CN(C)S(=O)(=O)c1ccc(NC(=O)CN2CCCC2c2ccc3c(c2)OCCCO3)cc1 (stereo not drawn),0.7,/,/,-4.0,45.8*,/,31.6,3.9,
c1ccc2cc3[nH]c(CNc4nc(N5CCOCC5)nc5c4ncn5-c4ccsc4)nc3cc2c1,/,/,/,-2.4,/,/,/,/,
COc1cc(/C=N/N=C(N)N)ccc1OCc1ccc(Cl)cc1,-2.4,2.0,-27.5,1.7,40.1*,-6.2,13.4,6.7,
COc1ccc2c(c1)Cc1sc(NC(C)=O)nc1-2,-13.9,65.1,18.5,49.2*,72.6*,0.6,16.2,-3.8,TDP2 inh conf=29.3*
CC(=O)c1c(C)oc2ccc(N(C(C)=O)S(=O)(=O)c3ccc(Cl)c([N+](=O)[O-])c3)cc12,5.2,18.9,-1.8,-0.1,18.3,22.1,/,/,
C#Cc1cccc(OC[C@@H](O)CN2CCC(C(O)(c3ccccc3)c3ccccc3)CC2)c1,/,/,/,-4.4,/,/,/,/,
COc1cccc(CN(C)C(=O)c2ccc(C)c(S(=O)(=O)N3CCCCC3)c2)c1,1.2,/,3.8,-15.2,40.1*,/,39.5,11.3,
COc1ccc(CN2CCC(C(=O)Nc3ccc(Oc4cccnc4)cc3)CC2)cc1,2.5,2.2,-1.4,4.7,58.4*,1.4,16.9,15.7,
CC(CCN1CCC(C(O)(c2ccccc2)c2ccccc2)CC1)Oc1ccc(OC(F)(F)F)cc1 (stereo not drawn),/,/,/,-10.1,/,/,/,/,
COC(=O)C1=C(C)N(Cc2ccc(C(F)(F)F)cc2)C(=NCc2ccc(C(F)(F)F)cc2)NC1c1cccc(C(F)(F)F)c1 (stereo not drawn),/,/,/,0.6,/,/,/,/,
SMILES,PAD4 inh,UBC9 SUMO inh,GASC-1 inh,TDP2 inh,Apaf-1 inh,GSTO1 counter,Apaf-1 inh conf2,Rh110 quench,others
Cc1[nH]n(-c2ccccc2)c(=O)c1/C=N/NC(=O)c1cccc([N+](=O)[O-])c1,0.6,-51.9,10.4,-9.9,55.7*,2.2,53.1*,1.5,Apaf1 inh interf=>100
N#Cc1ccc(/C=C2\CC3(OC(=O)C4CCCCC4)CCCN2C3)cc1 (stereo not drawn),/,/,/,-0.7,/,/,/,/,
CCCN(CC(=O)Nc1ccccc1OC)C(=O)Cc1ccc2c(c1)CCC2,-2.0,/,-0.4,/,3.9,/,/,/,
FC(F)(F)C1=Nc2cccc3cccc(c23)N1,/,/,/,6.2,66.1*,/,63.3*,4.5,Apaf1 inh interf=>100
COc1ccc2c(c1)Cc1sc(NC(=O)c3ccco3)nc1-2,-6.7,77.6,1.9,64.3*,85.4*,14.7,55.5*,5.0,Apaf1 inh interf=>100;TDP2 inh conf=9.7
Cc1c(NC(=O)C(C)OC(=O)c2sc3ccccc3c2Cl)c(=O)n(-c2ccccc2)n1C (stereo not drawn),2.3,7.8,-10.4,9.2,7.9,-1.7,/,/,
O=C(NCCc1c[nH]c2ccccc12)OCc1cn(Cc2cccc(F)c2)nn1,/,/,/,-2.8,/,/,/,/,
COc1cc(C(=S)N2CCCCC2)ccc1OCC(=O)N1CCCC1,2.5,0.2,7.5,5.2,1.0,9.3,/,/,
Nc1c(C(=O)NCc2ccccc2)c2nc3ccccc3nc2n1CCCN1CCOCC1,-3.1,98.5*,-0.9,4.6,49.4*,-2.7,32.5,26.4,
O=C1CCC[C@H]2C[C@H](NCc3cccc(I)c3)CC[C@]23CCCN13,/,/,/,-10.6,/,/,/,/,
O=C(N/N=C/c1cccnc1)c1cccc(Cl)c1,2.1,-2.3,-1.1,7.6,-1.5,0.9,/,/,
Cc1nc(SCC(=O)O)c2oc3ccccc3c2n1,-2.3,-18.3,-0.3,-0.2,1.9,1.5,/,/,
C=CCNC(=O)N1CCN(Cc2nc3ccccc3c(=O)[nH]2)CC1,/,/,/,5.8,/,/,/,/,
O=C(NCCCN1CCCCCC1)c1cc2c(=O)oc3ccccc3c2s1,1.4,-11.5,20.5,-14.0,40.5*,-9.2,11.4,6.0,
O=c1[nH]c(CN2CCc3ccccc3C2)nc2ccccc12,-16.9,-4.4,3.7,17.9,64.7*,15.6,14.1,-0.2,
